Source: the RNAGym collection of RNA variant scans (doi:10.1126/science.aae0568)
This sample holds only a part of the variants without activity.

B1: tRNA (parent)
chain: GUUCCGUUGGCGUAAUGGUAACGCGUCUCCCUCCUAAGGAGAAGACUGCGGGUUCGAGUCCCGUACGGAACG

Variants of: B1
Test: yeast fitness relative to wild type (ratio to wild type); higher = fitter; tRNA-Arg(CCU), competitive growth, 37 C, YPD
Procedure, shortened: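 Changes in genotype frequencies gave Darwinian fitness relative to wild type. Frequencies were read by 100-nucleotide paired-end sequencing of gene amplicons before and after pooled Saccharomyces cerevisiae strains, carrying tRNA-Arg(CCU) gene variants at the native locus, were competed in YPD at 37°C for 24 hours in six replicates. A genotype was kept only with ≥ 100 starting reads, and estimates < 0.5 were set to 0.5.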
Variant GUUCGGUCGCCGUAAUGGUAACGCGUCUCCCUCCUAAGGAGAAGACUGCGGAUUCGAGUCCCGUACGGAACG [C5G U8C G10C G52A] has a yeast fitness of at most 0.5. GUUCGGUCGGCGUAAUGGUAACGCGUCUCUCUCCUAAGGAGAAGACUGCGGGUACGAGUCCCGUACGGAACG [C5G U8C C30U U54A] showed a yeast fitness of at most 0.5. With GUUCGGUGGGGGUAAUGGUAACGCGUCUCCCUCCUAAGGAGAAGACUGAGGCUUCGAGUCCCGUACGGAACG [C5G U8G C11G C49A G52C] the yeast fitness was at most 0.5. Variant GUUCGGAUGGCGUAAUGGUCACGCGUCUCCCUCCUAAGGAGAAGACUGCGGGUUCGAGUUCCGUACGGUACG [C5G U7A A20C C60U A69U] has a yeast fitness of 0.546. Work on GUUCGGUCGGCGUCAUGGUAACGCGUCUACGUCCUAAGGAGAAGACUGCGGGUACGAGUCCCGUACGGAACG [C5G U8C A14C C29A C31G U54A] yielded a yeast fitness of at most 0.5. With GUUCGGUUGGCGUAAUGGUAACGCGUCUCCCUCCUAAGGAGAAGACUGCGUGUUCGAGUCCCGUACCGAACG [C5G G51U G67C] the yeast fitness was at most 0.5. Variant GUUCGGUCGGCGUAAUGGUAACGCGUCUCCCUCCUAAGGAGAAGACUGCGGGUUCGAGUCCCGUACGGAACG [C5G U8C] has a yeast fitness of 0.843. GUUCGGUGGGCGUAAUGGUAACGCGUCUCCCUCCUAAGGAGAAGACUGCGGGUUCGAGUCCCGUACGGAACG [C5G U8G] showed a yeast fitness of 0.527. For GUUCGGUUGGCGUAAUGGUAACGCGUCUCCCUCCUAAGGAGAAGACUGCGGGUUCGACUCCCGUACGGAACG [C5G G58C], the yeast fitness was 0.859. Work on GUUCGGCUGGCGUAAUGGUAACGCGUCUCCCUCCUAAGGAGAAGACUGCGGGUACGAGUCCCAUACGGAACG [C5G U7C U54A G63A] yielded a yeast fitness of at most 0.5. GUUCGGUGGGGGUAAUGGUAACGCGUCUCCCUCCUAAGGAGAAGACUGUGGGUUCGAGUCGCGUACGGAACG [C5G U8G C11G C49U C61G] showed a yeast fitness of at most 0.5. GUUCGGUUGGCGUAAUGGUAACGCGUCUCCCUCCUAAGGAGAAGACUGCGGAUUCGAGUCCCGUGCGGAUCG [C5G G52A A65G A70U] showed a yeast fitness of at most 0.5. In the case of GUUCGGUAGGCGUAAUGGUAACGCGUCUCCCUCCUAAGGACAAGACAGCGGGUUCGAGUCACGUACCGAACG [C5G U8A G41C U47A C61A G67C], the yeast fitness is reported as at most 0.5. GUUCGGCUGGCGUAAUGGUAACGCGGCUCCCUCCUAAGGAGAAGACUGCGGGUUCGAGUGCCGUACGGAACG [C5G U7C U26G C60G] gave a yeast fitness of at most 0.5. GUUCGGUAGGCGUAAUGGUAACGCGUCUCCCUCCUAAGGAGAAGACUGCGGGUUCGAGUCCAGUACGGUACG [C5G U8A C62A A69U] showed a yeast fitness of at most 0.5. With GUUCGGUCGGCGUAAUGGUAACGCGUCUCCCUCCUAAGGAGAAGACAGCGGGUUCGAGUCCCGUACGCAACG [C5G U8C U47A G68C] the yeast fitness was at most 0.5. Work on GUUCGGUUGGCGUAAUGGUAACGCGUCUCCCUCCUAAGGAGAAGACUGCGGGUUCGAGUCCCGUACGCAACG [C5G G68C] yielded a yeast fitness of 0.826. GUUCGGUUGGCGUAAUGGUAACGCGUCUCCCUCCUAAGGAGAAGACUGCGGGUUCGAGUCCCGUACGAAACG [C5G G68A] gave a yeast fitness of 0.716. Work on GUUCGGCUGGCGUAAUGGUAACGCGUCUCCCUCCUAAGGAGAAGACUGUGGGUUCGAGUCCCGUACGGAACG [C5G U7C C49U] yielded a yeast fitness of 0.524. In the case of GUUCGGUCGGGGUAAUGGUAACGCGUCUCCGUCCUAAGGAGAAGACUGCGGGUUCGAGUCCCGUACGGAACG [C5G U8C C11G C31G], the yeast fitness is reported as at most 0.5. Variant GUUCGGCUGGCGUCAUGGUAACGCGUCUCCCUCCUAAGGAGAAGACUGCGCGUUCGAGUCCCGUACGGAACG [C5G U7C A14C G51C] has a yeast fitness of 0.697. Work on GUUCGGAUGGCGUACUGGUAACGCGUCACCCUCCUAAGGAGAAGACUGCGGGUUCGAGUCCCGUACGGAACG [C5G U7A A15C U28A] yielded a yeast fitness of at most 0.5. In the case of GUUCGGUUGGCGUAAUGGUAACGCGUCUCCCUCCUAAGGAGAAGACUGCGGGUUCAACUCCCGUACGGAACG [C5G G56A G58C], the yeast fitness is reported as 0.756. With GUUCGGUUGGCGUAAUGGUAACGCGUCUCCCUCCUAAGGAGAAGACUGCGGGUUCGAGUCCCGUACCGAACG [C5G G67C] the yeast fitness was 0.99. GUUCGGUUGGCGUAAUGGUAACGCGUCUCCCUCCUAAGGAGAAGACUGCGGGUUCGAGUCCCGUACAGAACG [C5G G67A] showed a yeast fitness of 0.86. In the case of GUUCGGCUGGCGUAAUGGUAACGGGUCUCCCUCCUAAGGAGACGACUGCGGGUUCGAGUCCCGUACGGAACG [C5G U7C C24G A43C], the yeast fitness is reported as 0.629. Variant GUUCGGUUGGCGAAAUGGUGACGCGUCUCCCUCCAAAGGGGAAGACUGCGGGUUCGAGUCCCUUACGGAACG [C5G U13A A20G U35A A40G G63U] has a yeast fitness of at most 0.5. For GUUCGGUAGGCGUAAUGGUAACGCGUCUCCCUCCUAAGAAGAAGACUGCGGGUUCGAGUCCCGUACGGAACG [C5G U8A G39A], the yeast fitness was at most 0.5. With GUUCGGUCGGCAUAAUGGUAACGCGUCUCCCUCCUAAGGAGAAGAUUGCGGGUUCGAGUCCCGUACGAAACG [C5G U8C G12A C46U G68A] the yeast fitness was at most 0.5. With GUUCGGGUGGCGUAGUGGUAACGCGUCUCCCUCCUAAGGAGAAGACUGCGGGUUCGAGUCCCGUACGGAACG [C5G U7G A15G] the yeast fitness was at most 0.5. GUUCGGAUGGCGUAAUGGUCACGCGUCUCCGUCUUAAGGAGAAGACUGCGGGUUCGAGUCCAGUACGGAACG [C5G U7A A20C C31G C34U C62A] gave a yeast fitness of at most 0.5. For GUUCGGUAGGCGUAAUGGUAACGCGUCUCCCUCCUUAGGAGGAGACUGCAGGUUCGGGUCCCGUACGGAACG [C5G U8A A36U A42G G50A A57G], the yeast fitness was at most 0.5. In the case of GUUCGGUCGGCAUAAUGGUAACGCGUCACCCUCCUAAGGAGAAGACUGCGGGUUCGAGUCCCGUGCGGAACG [C5G U8C G12A U28A A65G], the yeast fitness is reported as at most 0.5. For GUUCGGUAGGCGUGAUGGUAACGCGUCUCCCUCCUAAGGAGAAGACUGCGGGUUCGAGUCCCGUACGGAACG [C5G U8A A14G], the yeast fitness was at most 0.5. Variant GUUCGGAUGGCGUAAUGGUAAUGCGUCUCACUCCUAAGGAGAAGACUGGGGGUUCGAGUCCGGUACGGAACG [C5G U7A C22U C30A C49G C62G] has a yeast fitness of at most 0.5. In the case of GUUCGGAUGGCGUAAUGGUCACGCGUCUCCCUCCUAAGGAGAAGACUGCGGGUUCGAGUCCCGUACGGAACG [C5G U7A A20C], the yeast fitness is reported as 0.694. In the case of GUUCGGUCGGAGUAGUGAUAACGCGUCUCGCUCCUAAGGAGAAGACUGCGGGUUCGAGUCCCGUACGGAACG [C5G U8C C11A A15G G18A C30G], the yeast fitness is reported as at most 0.5.
